Bioassay records: PubChem, several laboratories
Rows were chosen to be rich in hits. Some 3.3% of all compounds tested hit in one or more screens of this group.
CendR NRP1 mod: modulators of CendR peptide binding to NRP-1, primary screen, biochemical, fluorescence polarization, uHTS; Neuropilin-1 (Homo sapiens), O14786; FAM-RPARPAR peptide binding to NRP-1; inhibition, % at 25 µM; 0.85% of 360,000 active;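 active means inhibition or corrected inhibition above about 18%, plus a signal ratio from 0.5 to 1.5, limit read from the data, passing the limit was not always enough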
HTR2A ag: mouse Htr2a agonists via beta-arrestin recruitment, primary screen, cell-based, luminescence; CHO-K1 mHTR2A beta-arrestin complementation; percent of 30 µM serotonin response; 5-hydroxytryptamine receptor 2A (Mus musculus), P35363; 0.66% of 360,000 active; AID 624169, 2012; activation, % at 7.6 µM;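 active means activation above a run cutoff, the mean activation of all tested compounds plus 3 SD, cut at about 14% in these data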
Lipid droplet: inhibitors of hepatocyte lipid droplet formation, primary screen, imaging, high-throughput imaging, BODIPY stain; AML12 mouse hepatocytes, oleate lipid droplets; inhibition, % at 6.5 µM; 0.4% of 240,000 active;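 active means lipid droplet intensity inhibited by at least 50%, with more than 500 cells counted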
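Assay system: AML12 hepatocytes (mouse); Probe or stimulus: oleic acid at 100 µM to induce lipid droplet formation; Dosing: compound at 6.5 µM only; Schedule: compound with oleate, overnight; Detection: fluorescence imaging, 20x objective, two fields per well; Measure: % inhibition of lipid droplet signal.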
Arr AP2 block: inhibitors of beta-arrestin/AP2 binding, primary screen, biochemical, GPCR trafficking, flow cytometry; beta-arrestin 1 C-terminal peptide binding to AP2 beta2-adaptin appendage (human); FITC-arrestin peptide / GST-AP2 beads; AP2 beta2 appendage carries R879A mutation; inhibition, % at 10 µM; 0.31% of 340,000 active;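 active means inhibition above a set limit, near 3 SD of compounds lacking own fluorescence, cut at about 54% in these data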
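Measured by: flow cytometry, FL1 (488/535 nm); Material: AP2 appendage R879A on GSH beads; Evaluation: percent response; Timing: pre-incubation 12 min, peptide binding 1 h, room temperature; Also added: 50 nM FITC-arrestin peptide; Medium: PBS with 0.05% Tween 20 and 0.1% BSA.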
sPLA2-III inh: human group III sPLA2 inhibitors, primary screen, biochemical, QFRET, BODIPY PC-A2 liposome substrate | inhibition, % at 12.2 µM | Group 3 secretory phospholipase A2 (Homo sapiens), Q9NZ20 | 0.56% of 370,000 active | QFRET BODIPY PC-A2 liposome hydrolysis, fluorescence | AID 743126, 2013;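 active means inhibition above mean plus 3 SD of compounds lying within the high and low control bounds, cut at about 19% in these data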
Target sequence (Q9NZ20 whole entry, looked up): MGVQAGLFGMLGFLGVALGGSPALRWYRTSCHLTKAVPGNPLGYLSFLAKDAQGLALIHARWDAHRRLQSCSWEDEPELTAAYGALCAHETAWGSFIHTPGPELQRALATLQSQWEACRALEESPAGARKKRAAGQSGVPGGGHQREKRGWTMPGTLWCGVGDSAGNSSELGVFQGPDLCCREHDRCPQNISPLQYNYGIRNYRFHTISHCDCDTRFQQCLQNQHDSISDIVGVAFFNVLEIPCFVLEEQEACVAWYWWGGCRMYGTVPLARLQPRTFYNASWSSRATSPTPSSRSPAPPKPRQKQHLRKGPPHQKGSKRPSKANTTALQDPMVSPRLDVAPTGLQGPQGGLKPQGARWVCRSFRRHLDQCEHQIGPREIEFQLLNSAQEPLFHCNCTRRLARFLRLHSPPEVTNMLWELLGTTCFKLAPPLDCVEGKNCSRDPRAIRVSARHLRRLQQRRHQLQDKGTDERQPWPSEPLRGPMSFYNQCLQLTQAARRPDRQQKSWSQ
PfM18AAP inh: PfM18AAP inhibitors, malaria aminopeptidase, primary screen, biochemical, QFRET, recombinant enzyme. M18 aspartyl aminopeptidase (Plasmodium falciparum 3D7). 1.2% of 290,000 active. AID 1822, 2009. inhibition, % at 7.35 µM. H-Glu-NHMec fluorogenic cleavage;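 active means inhibition above the campaign mean inhibition over all tested compounds plus 3 SD, cut at about 28% in these data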
Arr-AP2 CP1: inhibitors of arrestin peptide binding to AP2, confirmation, biochemical, cherry pick 1, flow cytometry beads; GST-AP2 beads, FITC arrestin peptide binding; GST-fused beta2-adaptin appendage, R879A mutant; inhibition, % at 10 µM; 2% of 1,300 active; shares compounds with Arr AP2 block;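 active means inhibition above a set limit, roughly 3 SD of non-fluorescent compound noise, cut at about 38% in these data; inactive means inhibition at or below that limit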;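 further: loss of bead fluorescence from 50 nM FITC arrestin peptide bound to appendage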
GST-FITC bead: GST-fluorescein capture on glutathione beads, confirmation, artefact control for arrestin-AP2 inhibitor project, biochemical, cherry pick 1, flow cytometry. shares compounds with Arr AP2 block. 2% of 1,300 active. GST-fluorescein binding to GSH beads, fluorescence, counter-screen. inhibition, % at 10 µM;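 active means inhibition above 50%, about 3 SD of the inhibition seen with non-fluorescent compounds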;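 further: fluorescein maleimide labelled GST captured on 4 micron glutathione beads; higher means more loss of bead fluorescence from quenching or blocked binding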
Large screens that a line does not name were inactive (follow-up assays come after a bar, where shown).

O=C(NN1C(=O)c2ccccc2NC1c1ccoc1)c1ccc([N+](=O)[O-])cc1 (stereo not given)	Arr AP2 block 57 | Arr-AP2 CP1 inactive | GST-FITC bead inactive
Cn1nc(C(=O)NC2CCCC2)c2ccccc2c1=O	Arr AP2 block 69 (no result: Lipid droplet, PfM18AAP inh) | Arr-AP2 CP1 inactive | GST-FITC bead inactive
COc1ccc(CCN2C(=O)CS/C2=N\NC(=O)c2ccc(C(C)(C)C)cc2)cc1OC	Arr AP2 block 62 | Arr-AP2 CP1 inactive | GST-FITC bead inactive
O=C(CSc1nnc(SCc2cccc3ccccc23)s1)Nc1ccc(Oc2ccccc2)cc1	none (no result: CendR NRP1 mod, HTR2A ag, Lipid droplet, Arr AP2 block, PfM18AAP inh)
Cc1ccc(NC(=O)N2CCCCCC2)cc1C	Arr AP2 block 63 | Arr-AP2 CP1 inactive | GST-FITC bead inactive
Cc1onc(-c2ccccc2)c1C(=O)N1CCN(Cc2ccccc2)CC1	none
CCC[C@H]1[C@@H](OC(=O)NCc2cccc(C(F)(F)F)c2)CC[C@@]23CCCN2C(=O)CCC[C@@H]13	none (no result: CendR NRP1 mod, HTR2A ag, Lipid droplet, Arr AP2 block, PfM18AAP inh)
CC(=O)C[C@@H](O)CC(=O)[C@H]1OC(=O)[C@@H](C)C/C=C\Cc2ccccc21	none (no result: Lipid droplet, PfM18AAP inh)
Nc1[nH]c(C(=O)c2ccccc2)c(-c2ccccc2)c1C(=O)NCCc1c[nH]c2ccccc12	none (no result: CendR NRP1 mod, HTR2A ag, Lipid droplet, Arr AP2 block, PfM18AAP inh)
CCC[C@@H](NS(=O)(=O)c1ccc(C)cc1)C(=O)Oc1ccc2c3c(c(=O)oc2c1)CCC3	Arr AP2 block 57 | Arr-AP2 CP1 inactive | GST-FITC bead inactive
CCCN1C(=O)c2n[nH]c(C)c2C1c1ccc2c(c1)OCO2 (stereo not given)	none (no result: CendR NRP1 mod, HTR2A ag, Lipid droplet, Arr AP2 block, PfM18AAP inh)
CCOC(=O)[C@]12CCCC=C1N(Cc1ccc(OC)cc1)C(=O)[C@@H]2CC(=O)NCCCCc1ccccc1	none (no result: CendR NRP1 mod, HTR2A ag, Lipid droplet, Arr AP2 block, PfM18AAP inh)
CC1(C(=O)Nc2ccc3[nH]ncc3c2)CCN1C(=O)Cc1ccc(-c2ccccc2)cc1 (stereo not given)	none (no result: Lipid droplet, Arr AP2 block, PfM18AAP inh)
CCC(=O)N1CCN(c2ccccc2NC(=O)c2cccc(C)c2)CC1	none
Cn1cccc1C(=O)N1CCN(S(=O)(=O)c2ccc(Cl)s2)CC1	none (no result: CendR NRP1 mod, HTR2A ag, Lipid droplet, Arr AP2 block, PfM18AAP inh)
Cc1cc(Oc2cccnc2)ccc1NC(=O)Cc1c(C)[nH]c2ccccc12	none (no result: CendR NRP1 mod, HTR2A ag, Lipid droplet, Arr AP2 block, PfM18AAP inh)
Cn1c(C(=O)NC2CCCCC2)cc2c(=O)n3ccccc3nc21	Arr AP2 block 60 | Arr-AP2 CP1 inactive | GST-FITC bead inactive
COc1ccc(C(=O)NNC(=O)CCCCC(=O)NNC(=O)c2ccc(OC)cc2)cc1	Arr AP2 block 62 | Arr-AP2 CP1 inactive | GST-FITC bead inactive
O=C(Nc1ccc2c(c1)OCCO2)c1coc2ccccc2c1=O	Arr AP2 block 89 | Arr-AP2 CP1 inactive | GST-FITC bead inactive
O=C(Nc1ccccc1)Oc1ccccc1N1CCOCC1	Arr AP2 block 66 | Arr-AP2 CP1 inactive | GST-FITC bead inactive
O=C(CS(=O)(=O)c1ccccc1)Nc1ccc(N2CCOCC2)cc1	Arr AP2 block 60 | Arr-AP2 CP1 inactive | GST-FITC bead inactive
CC(C)Cn1c(N)cc(=O)n(C)c1=O	none
Cc1ccn2c(=S)[nH]nc2c1	none (no result: Lipid droplet, Arr AP2 block, PfM18AAP inh)
CCCCCOC(=O)CSc1n[nH]c(=O)[nH]c1=O	none
Cc1ccc(-c2nc3ccccc3s2)cc1NC(=O)c1ccc2c(c1)OCO2	Arr AP2 block 58 (no result: Lipid droplet) | Arr-AP2 CP1 inactive | GST-FITC bead inactive
Cc1cc(Cl)ccc1NC(=O)CCC(=O)N/N=C/c1cc([N+](=O)[O-])ccc1O	Arr AP2 block 105 | Arr-AP2 CP1 inactive | GST-FITC bead inactive
CCn1c(=O)n(CC)c2cc(N3CCCC3)c(NC(=O)c3cccc(C)c3)cc21	Arr AP2 block 64 | Arr-AP2 CP1 inactive | GST-FITC bead inactive
CCCOc1ccc(C(=O)N2CCC(Oc3cccnc3)CC2)cc1	none (no result: CendR NRP1 mod, HTR2A ag, Lipid droplet, Arr AP2 block, PfM18AAP inh)
COc1cccc(CNc2ccc3[nH]c(=O)[nH]c3c2)c1OCc1ccc(F)cc1	Arr AP2 block 55 (no result: Lipid droplet) | Arr-AP2 CP1 inactive | GST-FITC bead inactive
COC(=O)[C@]12C[C@H](CC(=O)N3CCCC3)C(=O)N(Cc3cccc4ccccc34)C1=C[C@H](C(C)(C)C)O[C@@H]2C	none (no result: CendR NRP1 mod, HTR2A ag, Lipid droplet, Arr AP2 block, PfM18AAP inh)
Cn1c(=O)c2cc(NC(=S)NC3CCCCC3)ccc2n1-c1ccccc1	none (no result: Lipid droplet, Arr AP2 block, PfM18AAP inh)
Cc1nc(NCCN2CCOCC2)c2oc3ccccc3c2n1	Arr AP2 block 55 (no result: Lipid droplet) | Arr-AP2 CP1 inactive | GST-FITC bead inactive
Cc1ccc(Cn2cccc(NS(C)(=O)=O)c2=O)cc1	none (no result: Lipid droplet)
CCN(CC(=O)NCc1ccc(Cl)cc1)C(=O)c1oc2ccccc2c1C	none
O=C(NCc1c(Cl)cccc1Cl)c1[nH]c(C(F)(F)F)nc1-c1ccccc1	none (no result: Lipid droplet, Arr AP2 block, PfM18AAP inh)
CCC(C)NC(=O)CNc1nnnn1-c1ccccc1 (stereo not given)	none (no result: CendR NRP1 mod, HTR2A ag, Lipid droplet, Arr AP2 block, PfM18AAP inh)
O=C(O)C1CCCCC1C(=O)NCCc1ccc(Cl)cc1 (stereo not given)	none
N#Cc1cccc(C(=O)C(=O)N2CCN(c3ccccc3)CC2)c1	none (no result: Lipid droplet, Arr AP2 block, PfM18AAP inh)
CC1CCN(S(=O)(=O)N2CCC(C(=O)O)CC2)CC1	Arr AP2 block 56 | Arr-AP2 CP1 inactive | GST-FITC bead inactive
CCCn1c(SCC(=O)N2CCCCC2)nnc1C(C)C	Arr AP2 block 56 | Arr-AP2 CP1 inactive | GST-FITC bead inactive
CCCCc1ccc(NC(=O)CC(C)=O)cc1	none (no result: Lipid droplet) | Arr-AP2 CP1 inactive | GST-FITC bead inactive
O=C(Nc1ccc(Cl)cc1[N+](=O)[O-])c1ccc2c(c1)OCCO2	Arr AP2 block 63 | Arr-AP2 CP1 inactive | GST-FITC bead inactive
Cc1nc(N2CCCCC2C)c2nnn(Cc3ccccc3)c2n1 (stereo not given)	none (no result: CendR NRP1 mod, HTR2A ag, Lipid droplet, Arr AP2 block, PfM18AAP inh)
COc1cc(/C=C2\SC(=Nc3ccccc3)NC2=O)cc(Cl)c1O	none
